# Screens deposited in PubChem by Johns Hopkins Ion Channel Center.
# An excerpt weighted towards active compounds, which were near 2.3% of everything screened.
# TRPC6 inh: inhibitors of mouse TRPC6 channel. Q61143. HEK293-TRPC6, membrane potential dye, ACh-evoked depolarization; hits give low values. B-score at 10 µM. 310,000 tested, 1.1% active;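 active = B-score under library mean minus 3 SD, initial fluorescence not abnormally high, positive integrated signal ratio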;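 note: B-score derived from integrated fluorescence ratio over the kinetic read; more negative B-score means stronger inhibition of depolarization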
# Target sequence (Q61143 whole entry, looked up): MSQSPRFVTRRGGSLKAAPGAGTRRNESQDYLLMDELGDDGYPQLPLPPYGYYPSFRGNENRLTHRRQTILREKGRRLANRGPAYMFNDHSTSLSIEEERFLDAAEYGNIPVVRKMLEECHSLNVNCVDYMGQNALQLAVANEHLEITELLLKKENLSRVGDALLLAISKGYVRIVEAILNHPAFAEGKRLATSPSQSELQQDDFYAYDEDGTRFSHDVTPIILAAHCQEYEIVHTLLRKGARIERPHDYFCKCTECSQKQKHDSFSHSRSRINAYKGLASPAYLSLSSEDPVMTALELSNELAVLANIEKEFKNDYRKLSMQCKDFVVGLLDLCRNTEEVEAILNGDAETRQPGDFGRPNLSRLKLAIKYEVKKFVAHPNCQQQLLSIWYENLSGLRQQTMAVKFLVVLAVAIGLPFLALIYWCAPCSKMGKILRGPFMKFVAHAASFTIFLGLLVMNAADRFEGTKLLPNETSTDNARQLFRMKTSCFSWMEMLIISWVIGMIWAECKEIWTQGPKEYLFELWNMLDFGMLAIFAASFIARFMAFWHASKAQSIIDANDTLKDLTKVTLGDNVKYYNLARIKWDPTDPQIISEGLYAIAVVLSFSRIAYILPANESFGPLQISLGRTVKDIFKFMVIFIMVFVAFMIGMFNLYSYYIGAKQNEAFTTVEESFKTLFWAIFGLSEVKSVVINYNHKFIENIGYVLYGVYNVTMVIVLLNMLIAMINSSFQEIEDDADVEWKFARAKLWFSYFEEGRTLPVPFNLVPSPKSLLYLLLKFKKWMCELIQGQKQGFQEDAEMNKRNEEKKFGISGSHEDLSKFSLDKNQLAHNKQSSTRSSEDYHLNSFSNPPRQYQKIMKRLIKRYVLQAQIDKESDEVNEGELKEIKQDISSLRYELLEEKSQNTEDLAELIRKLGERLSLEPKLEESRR
# TRPC4 PAM: allosterically enhances the mouse TRPC4 cation channel | Q9QUQ5 | HEK293 TRPC4beta/mu-opioid, DAMGO EC20, Fluo-4 Ca2+ flux; hits give high values | B-score at 10 µM | 310,000 tested, 0.42% active;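 active = B-score of calcium response area above 5 SD of library B-scores, with initial fluorescence ratio within 5 SD of library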
# TRPC6 act: mouse TRPC6 channel activation; Q61143; HEK293-TRPC6 membrane potential dye fluorescence; hits give high values; B-score at 10 µM; 310,000 tested, 0.13% active;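 active = B-score of the integrated fluorescence ratio above library mean plus 3 SD, and starting fluorescence ratio within library mean plus 5 SD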;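 note: higher score means more depolarization so channel activation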
# TRPC4 inh: inhibitors of mouse TRPC4 channel. HEK293 TRPC4beta/mu-opioid, DAMGO-evoked Fluo4 calcium flux; hits give low values. Q9QUQ5. 300,000 tested, 0.39% active. B-score at 10 µM;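 active = B-score over 3 SD under the library average, no early fluorescence shift, positive overall ratio signal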
#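 test system = HEK293 cells with stable TRPC4beta plus mu-opioid receptor expression | detection = Fluo4 Ca2+ flux fluorescence | read-out = integrated fluorescence ratio relative to baseline, converted to per-well B score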
# TRPC4 agonist: opens the mouse TRPC4 cation channel | Q9QUQ5 | HEK293 TRPC4beta/mu-opioid, Fluo4 calcium fluorescence; hits give high values | B-score at 10 µM | 310,000 tested, 0.49% active | AID 2237;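 active = B-score above 5 SD of library B-scores, and initial fluorescence ratio not above library mean plus 5 SD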;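 note: positive B-score marks a calcium rise read as TRPC4 activation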
#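 Material: HEK293 stable line with TRPC4beta plus mu-opioid receptor; technique: Fluo4 calcium-sensitive dye fluorescence, kinetic, 1 Hz baseline; timing: Fluo4 dye loading 45 min at room temperature, 110 s recording; controls: assay buffer as low control, maximal DAMGO as high control; read-out: integrated baseline-normalised fluorescence ratio, converted to per-well B score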
# Hits are given with their value; n = inactive.
SMILES,TRPC6 inh,TRPC4 PAM,TRPC6 act,TRPC4 inh,TRPC4 agonist
CCOC(=O)C1(CCOc2ccccc2)CCN(Cc2ccc(-n3cccn3)cc2)CC1,n,n,n,-7,n
Cc1cc(NC(=O)C(C)SCC(=O)N(Cc2ccccc2)c2ccccc2)no1 (stereo not given),n,n,n,-7,n
CCCCn1c(SCC(=O)OCC)nc2c(sc(=S)n2-c2ccccc2OC)c1=O,n,n,n,-6,n
Cc1cc(OCCn2ccnc2)cc(C)c1Cl,n,n,n,n,129
COc1ccc(C)c(NC(=O)NCCc2cnc[nH]2)c1,n,n,n,n,129
CC(C)C(=O)N1CCN(c2nc(-c3ccccc3)c3c(c2C#N)CCCC3)CC1,n,14,n,n,n
COc1ccccc1-c1cc(-c2ccccc2)nc(SC(C(N)=O)c2ccccc2)c1C#N (stereo not given),n,n,n,n,n
Clc1ccc(OCCn2ccnc2)c(Cl)c1,n,14,n,n,n
CCN1CCN(c2ccc(S(=O)(=O)N3CCCCC3)cc2NC(=O)c2cc3ccccc3o2)CC1,n,18,n,n,n
Fc1cccc(CSc2ccc3nnc(-c4cccnc4)n3n2)c1,n,n,n,n,n
Cn1c(=N)n(CC(=O)c2ccc(Br)cc2)c2ccccc21,n,n,n,n,n
CCCCCc1ccc(OCCC[n+]2ccccc2)c(CCCCC)c1,n,n,n,n,n
CCn1cc(CN2CCCC(CO)(Cc3cccc(Cl)c3)C2)cn1 (stereo not given),n,n,n,-6,n
c1ccc(C2Nc3cccc4cccc(c34)N2)cc1,n,n,n,n,n
CCn1c(/C=C/c2ccccc2)nc2ccccc21,n,n,n,n,n
CCCN(CCC)CCNC(=O)C1CC(=O)N(c2ccc(OC)cc2)C1c1ccc(OC)cc1 (stereo not given),n,n,n,n,43
CC(C)c1ccc(NC(=S)N(C)CCc2ccccn2)cc1,n,n,n,n,107
CCCCCOc1ccc(Br)cc1/C(C)=N/NC1=NCCN1,-5.9,n,n,n,n
CCOC(=O)CCCCCN1C(=O)c2cccc3cccc(c23)C1=O,n,n,n,n,n
CC(=O)Nc1ccccc1OCC(=O)NCCC1=CCCCC1,n,n,n,n,n
Cc1ccc(C(=O)NC(=S)NNC(=O)COc2ccccc2C)cc1,n,n,n,n,54
CCC(C)(C(=O)NC1CCCCC1)N(Cc1cccs1)C(=O)c1ccccn1 (stereo not given),n,n,n,-7,46
Cc1cc(C)c2sc(N(CCCN(C)C)C(=O)c3ccc(S(=O)(=O)N4CCc5ccccc5C4)cc3)nc2c1,n,n,n,n,n
COC(=O)[C@@]12CCCCN1[C@H](c1ccc(-c3ccccc3)cc1)[C@@H]1C(=O)N(C)C(=O)[C@@H]12,n,18,n,n,n
Cn1c2ccccc2c(=O)c2cc(C#CC3(O)CCCCC3)ccc21,n,n,n,n,n
SMILES,TRPC6 inh,TRPC4 PAM,TRPC6 act,TRPC4 inh,TRPC4 agonist
CCCCCc1c(O)nc(SCCN(CC)CC)[nH]c1=O,n,n,n,n,46
CN(C)CCCNc1ncnc2c1cnn2Cc1ccccc1Cl,n,18,n,n,n
O=[N+]([O-])c1ccc(N2CCN(CCO)CC2)c2ncccc12,n,21,n,n,56
O=C(Nc1nnc(S(=O)(=O)N2CCCCC2)s1)c1cccc(Br)c1,n,n,n,n,n
N#C/C(=C\Nc1ccccc1SC(F)(F)F)c1nc(-c2ccc(Cl)cc2)cs1,n,n,n,n,n
CC(=O)N/C(=C\c1ccc(C)cc1)C(=O)O,n,n,n,n,n
CCNC(=S)N(Cc1cc2cc(C)ccc2[nH]c1=O)C1CCCC1,n,12,n,n,n
Cn1c(CCN2CCN(c3ccccn3)CC2)nc2cc(NC(=O)COc3ccccc3)ccc21,n,n,n,n,n
CCCCCC(=O)NNC(=S)NC(=O)c1cccc([N+](=O)[O-])c1,n,n,n,n,60
O=C(C[n+]1cccc(CNC(=O)c2ccc(OC(F)F)cc2)c1)Nc1ccccc1Cl,n,n,n,n,n
Cc1ccc(SCC(=O)NNC(=O)c2ccccc2)cc1C,n,n,n,n,n
C#CCOc1ccc(/C=N/NC(=O)c2cccnc2)cc1OCC,n,n,n,n,n
COc1ccccc1C(=O)NC(C(=O)NCCc1nc2ccccc2[nH]1)=C(C)C,n,n,n,n,n
CN(C)CCCOc1cccc(Oc2ccccc2)c1,n,12,n,n,n
O=C(CN1CCN(Cc2ccc(Cl)cc2)C1=O)NCCCN1CCN(c2ccc(F)cc2)CC1,n,n,n,-6,n
CCN1CCN(Cc2nc3c(c(=O)[nH]c(=O)n3C)n2Cc2ccccc2Cl)CC1,n,28,n,n,n
O=C(NC(=S)N1CCN(c2ccc([N+](=O)[O-])cc2Cl)CC1)c1ccco1,n,12,n,n,n
O=[N+]([O-])c1ccc(Sc2cccc[n+]2[O-])c2nonc12,n,n,n,n,n
NC(=O)N=Nc1c(O)[nH]c2c(Br)cc(Br)cc12,n,11,n,n,n
CCn1cc(C(=O)N2CCCC(N3CCN(c4ccccc4C)CC3)C2)cn1 (stereo not given),n,n,n,n,n
O=C(NC(=S)NNC(=O)c1cccs1)c1ccccc1,n,n,n,n,82
CC(=O)Nc1sc2c(c1C(N)=O)CCCC2,n,n,n,n,n
CCc1ccc(N2CCN(S(=O)(=O)CC34CCC(CC3=O)C4(C)C)CC2)cc1 (stereo not given),n,n,n,n,n
COc1ccc(C2NC(C(=O)O)Cc3c2[nH]c2ccccc32)cc1CN1CCN(c2ccc(F)cc2)CC1 (stereo not given),n,n,n,-6,n
CN(C)CCN(C(=O)c1ccc(C(=O)c2ccccc2)cc1)c1nc2cc3c(cc2s1)OCO3,n,n,n,n,n
SMILES,TRPC6 inh,TRPC4 PAM,TRPC6 act,TRPC4 inh,TRPC4 agonist
O=C(NCc1ccco1)c1cnn2c1NC(c1ccc(Br)cc1)CC2C(F)(F)F (stereo not given),n,13,n,n,n
COc1ccc(C)cc1Nc1n[n+](-c2ccccc2)c(-c2c(Cl)cccc2Cl)s1,-5.36,n,n,n,67
CNC(=O)/C(C#N)=C/c1ccc(OCCOc2ccccc2)cc1,n,n,n,n,n
Clc1cccc(OCCN2CCCC2)c1,n,n,n,n,n
C/C(=N/NC(=O)C(O)(c1ccccc1)c1ccccc1)c1ccc([N+](=O)[O-])o1,n,n,n,n,n
Cc1cc(N2CCCCC2)nc(NCc2ccccc2)n1,n,12,n,n,47
CCn1nccc1C(=O)Nc1cc(Cl)cc(Cl)c1,n,n,n,-5,n
CN(C)CCCOc1cccc(Cl)c1,n,32,n,n,64
